Test results from ChEMBL document CHEMBL3243994, “Synthesis of medroxyprogesterone bromoacetate for affinity labeling” (J Med Chem, 1977).
Activity calls are given as the source filed them. The rule behind the calls is not given here.

What was measured:
[1] = tested on: Rattus norvegicus; assay: Progestational activity in 9-day old pregnant bilateral ovariectomized Sprague-Dawley albino rat assessed as viable fetus at 0.055 to 0.11 mg, sc for 3 days beginning 3 hrs prior to overiectomy measured on day 12 in presence of 17beta-estradiol; assay type: functional, organism-based
How it was run: (§1)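 Albino rats (Holtzman), 9 days pregnant and weighing 275–305 g, were used in groups of five. They received subcutaneous steroid in 0.2 mL sesame oil together with 17β-estradiol, 3 h before bilateral ovariectomy. Injections were repeated every 12 h for 3 days. On day 12 the animals were killed, opened by a ventral longitudinal incision, and the intact uteri removed to examine the fetuses.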

[2] = molecular target: 3-alpha-(or 20-beta)-hydroxysteroid dehydrogenase (Streptomyces exfoliatus) (UniProt P19992); assay: Inhibition of 20beta-hydroxy steroid dehydrogenase in Streptomyces hydrogenans assessed as half life of enzyme inactivation at 50 uM
Chain of 3-alpha-(or 20-beta)-hydroxysteroid dehydrogenase (Streptomyces exfoliatus) (P19992 whole entry): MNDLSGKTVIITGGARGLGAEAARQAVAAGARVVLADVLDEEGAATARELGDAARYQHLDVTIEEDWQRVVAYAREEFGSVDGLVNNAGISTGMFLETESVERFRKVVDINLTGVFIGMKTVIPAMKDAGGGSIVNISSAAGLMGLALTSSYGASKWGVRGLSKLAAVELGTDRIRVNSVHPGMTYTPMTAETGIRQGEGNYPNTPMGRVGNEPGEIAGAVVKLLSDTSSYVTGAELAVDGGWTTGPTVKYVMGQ
How it was run: (§2)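 20β-Hydroxy steroid dehydrogenase from Streptomyces hydrogenans (4.2×10^-7 M) in 0.05 M phosphate buffer, pH 7.0, with 15% glycerol, was incubated with the bromoacetate steroid at 5×10^-5 M at 25 °C. Remaining activity was followed over time as NADH-dependent cortisone reduction to assess time-dependent, irreversible inactivation. The inactivation half-life was taken from the rate of activity loss.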

[3] = tested on: Rattus norvegicus; assay: Progestational activity in 9-day old pregnant bilateral ovariectomized Sprague-Dawley albino rat assessed as unresorbed fetus at 0.074 mg, sc for 2 days beginning 3 hrs prior to overiectomy measured on day 12 in presence of 17beta-estradiol; assay type: functional, organism-based
How it was run: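 Pregnant albino rats (Holtzman, day 9, 275–305 g) were used in a group of five. They received a subcutaneous steroid/17β-estradiol mixture in 0.2 mL sesame oil 3 h before bilateral ovariectomy and a second injection 12 h later, with nothing given afterwards. On day 12 the rats were sacrificed and autopsied, and the intact uteri removed to score the fetuses.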

[4] = tested on: Rattus norvegicus; assay: Progestational activity in 9-day old pregnant bilateral ovariectomized Sprague-Dawley albino rat assessed as viable fetus at 0.074 to 0.15 mg, sc for 3 days beginning 3 hrs prior to overiectomy measured on day 12 in presence of 17beta-estradiol; assay type: functional, organism-based; how it was run: as §1
[5] = molecular target: 3-alpha-(or 20-beta)-hydroxysteroid dehydrogenase (Streptomyces exfoliatus) (UniProt P19992); assay: Time-dependent inhibition of 20beta-hydroxy steroid dehydrogenase in Streptomyces hydrogenans assessed as inhibition of […] at 50 uM; how it was run: as §2
[6] = molecular target: 3-alpha-(or 20-beta)-hydroxysteroid dehydrogenase (Streptomyces exfoliatus) (UniProt P19992); assay: Irreversible inhibition of 20beta-hydroxy steroid dehydrogenase in Streptomyces hydrogenans assessed as inhibition of […] at 50 uM; how it was run: as §2
[7] = tested on: Rattus norvegicus; assay: Termination of pregnancy in intact rat assessed as fetal resorption administered into uterine lumen on day 7 measured on day 14; assay type: functional, organism-based
[8] = tested on: Rattus norvegicus; assay: Progestational activity in 9-day old pregnant bilateral ovariectomized Sprague-Dawley albino rat assessed as viable fetus at 1 mg, sc for 3 days beginning 3 hrs prior to overiectomy measured on day 12 in presence of 17beta-estradiol; assay type: functional, organism-based
How it was run: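 Groups of five 9-day-pregnant albino rats (275–305 g) received sc injections in 0.2 mL sesame oil together with 17β-estradiol (0.1×10^-3 mg), starting 3 h before bilateral ovariectomy. Injections were repeated every 12 h for 3 days. On day 12 the animals were sacrificed and opened by longitudinal ventral incision, and the intact uteri were removed to examine the fetuses.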

Row | Structure (SMILES) | T1/2 [2] [h] | Activity [7] | other results
1 | CC(=O)O[C@]1(C(C)=O)CC[C@H]2[C@@H]3C[C@H](C)C4=CC(=O)CC[C@]4(C)[C@H]3CC[C@@]21C | – | – | Activity [1]: Active
2 | CC(=O)[C@@]1(OC(=O)CBr)CC[C@H]2[C@@H]3C[C@H](C)C4=CC(=O)CC[C@]4(C)[C@H]3CC[C@@]21C | 15 | inactive | Activity [3]: Active; Activity [4]: Active; inhibition [5]: Active; inhibition [6]: Active
3 | CC(=O)[C@H]1CC[C@H]2[C@@H]3CCC4=CC(=O)CC[C@]4(C)[C@H]3CC[C@]12C | – | – | Activity [8]: Active
4 | C[C@]12CC[C@H]3[C@@H](CCC4=CC(=O)CC[C@@H]43)[C@@H]1CC[C@@H]2OC(=O)CBr | – | Active | –
5 | CC(=O)[C@H]1CC[C@H]2[C@@H]3CCC4=CC(=O)CC[C@]4(C)[C@H]3[C@H](OC(=O)CBr)C[C@]12C | – | Active | –
6 | CC(=O)[C@H]1[C@H](OC(=O)CBr)C[C@H]2[C@@H]3CCC4=CC(=O)CC[C@]4(C)[C@H]3CC[C@@]21C | 4 | Active | –
